What was measured:
[1] = target: Eukaryotic translation initiation factor 2-alpha kinase 1 (Homo sapiens) (UniProt Q9BQI3); test: Activation of HRI in human CRL-2813-pBISA-DL(ATF-4) reporter cells assessed as reduction of ternary complex at 30 uM by dual-luciferase reporter gene assay relative to control
In short: (§1)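 Stably transfected CRL-2813-pBISA-DL(ATF-4) reporter cells treated with compounds in dose-response; firefly and renilla luciferases read by dual glow luciferase kit. Activity = firefly/renilla (F/R) ratio normalized to DMSO-treated wells (set at 1). Triplicate points fitted to logistic sigmoidal model by nonlinear least squares; C3X = concentration giving F/R = 3, Emax = maximal F/R.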

[2] = Cytotoxicity against human CRL2813 cells after 5 days by SRB assay; format: functional, cell-based; conditions: CRL2813, 120 h
In short: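 CRL-2813 melanoma or NIH/3T3 fibroblasts seeded in 96-well plates, exposed 5 days to 0.5–20 μM compound; fixed in cold 10% TCA, bound sulforhodamine B measured. % growth = 100×(T−T0)/(C−T0). IC50 derived; triplicate, three independent experiments.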

[3] = target: Eukaryotic translation initiation factor 2-alpha kinase 1 (Homo sapiens) (UniProt Q9BQI3); test: Activation of HRI in human CRL-2813-pBISA-DL(ATF-4) reporter cells assessed as concentration required to obtain F-luciferase expression/R-luciferase expression ratio 3; in short: as §1

Eukaryotic translation initiation factor 2-alpha kinase 1 (Homo sapiens), sequence (Q9BQI3 whole entry): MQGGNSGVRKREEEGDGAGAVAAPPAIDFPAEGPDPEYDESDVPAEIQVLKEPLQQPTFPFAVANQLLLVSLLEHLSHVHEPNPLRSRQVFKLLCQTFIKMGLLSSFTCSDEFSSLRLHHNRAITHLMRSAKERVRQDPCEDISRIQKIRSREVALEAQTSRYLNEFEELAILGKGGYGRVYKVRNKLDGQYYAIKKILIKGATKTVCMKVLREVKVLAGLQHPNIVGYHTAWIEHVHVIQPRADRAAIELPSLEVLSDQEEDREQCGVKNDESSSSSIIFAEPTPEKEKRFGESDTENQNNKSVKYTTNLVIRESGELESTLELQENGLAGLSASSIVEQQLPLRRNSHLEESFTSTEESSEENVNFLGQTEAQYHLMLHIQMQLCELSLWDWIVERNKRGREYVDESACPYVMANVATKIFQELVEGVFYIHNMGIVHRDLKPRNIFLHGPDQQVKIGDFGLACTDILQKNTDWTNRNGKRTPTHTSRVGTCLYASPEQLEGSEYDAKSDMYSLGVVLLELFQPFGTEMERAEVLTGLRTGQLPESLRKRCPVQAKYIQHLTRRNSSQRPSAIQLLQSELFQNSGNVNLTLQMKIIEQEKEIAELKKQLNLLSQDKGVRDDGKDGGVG

SMILES	Ratio [1]	IC50 [2] [µM]	Activity [3] [µM]
O=C(Nc1cccc(C(=O)O)c1)N[C@H]1CC[C@H](Oc2ccc(F)cc2)CC1	0.88	> 20	–
O=C(Nc1ccc(F)cc1)N[C@H]1CC[C@H](Oc2ccc(F)cc2)CC1	0.98	20	–
O=C(Nc1cccc([N+](=O)[O-])c1)N[C@H]1CC[C@H](Oc2ccc(F)cc2)CC1	7.47	6.7	11.4
O=C(Nc1ccccc1Br)N[C@H]1CC[C@H](Oc2ccc(F)cc2)CC1	5.23	7.7	16.4
O=C(Nc1cccc(C(F)(F)F)c1)N[C@H]1CC[C@H](Oc2ccccc2C(F)(F)F)CC1	15.7	1.4	1.2
O=C(Nc1ccccc1Cl)N[C@H]1CC[C@H](Oc2ccc(F)cc2)CC1	5.37	9.1	18.5
O=C(Nc1cccc(C(F)(F)F)c1)N[C@H]1CC[C@H](O)CC1	0.89	> 20	–
COC(=O)c1ccc(NC(=O)N[C@H]2CC[C@H](Oc3ccc(F)cc3)CC2)cc1	3.97	11.6	12.8
CSc1cccc(NC(=O)N[C@H]2CC[C@H](Oc3ccc(F)cc3)CC2)c1	6.67	11.1	12.2
COc1ccccc1NC(=O)N[C@H]1CC[C@H](Oc2ccc(F)cc2)CC1	1.51	> 20	–
CSc1ccc(NC(=O)N[C@H]2CC[C@H](Oc3ccc(F)cc3)CC2)cc1	1.07	> 20	–
Cc1ccccc1NC(=O)N[C@H]1CC[C@H](Oc2ccc(F)cc2)CC1	0.98	> 20	–
O=C(Nc1cccc(Cl)c1)N[C@H]1CC[C@H](Oc2ccc(F)cc2)CC1	8.76	5.9	6.4
O=C(Nc1ccccc1OC(F)(F)F)N[C@H]1CC[C@H](Oc2ccc(F)cc2)CC1	1.41	> 20	–
COC(=O)c1ccccc1NC(=O)N[C@H]1CC[C@@H](Oc2ccc(F)cc2)CC1	3.79	14.5	26.2
O=C(Nc1ccccc1F)N[C@H]1CC[C@H](Oc2ccc(F)cc2)CC1	2.1	17.5	–
O=C(Nc1ccc(Br)cc1)N[C@H]1CC[C@H](Oc2ccc(F)cc2)CC1	1.29	> 20	–
Cc1ccc(NC(=O)N[C@H]2CC[C@H](Oc3ccc(F)cc3)CC2)cc1	1.05	> 20	–
O=C(Nc1cccc(C(F)(F)F)c1)N[C@H]1CC[C@H](Oc2ccc(Cl)cc2)CC1	6.73	2	1.6
O=C(Nc1ccc(C(=O)O)cc1)N[C@H]1CC[C@H](Oc2ccc(F)cc2)CC1	3.49	11.6	21.2
O=C(Nc1cccc(Br)c1)N[C@H]1CC[C@H](Oc2ccc(F)cc2)CC1	9.52	6.2	5.7
O=C(Nc1ccccc1C(=O)O)N[C@H]1CC[C@@H](Oc2ccc(F)cc2)CC1	1.2	> 20	–
CSc1ccccc1NC(=O)N[C@H]1CC[C@H](Oc2ccc(F)cc2)CC1	0.92	> 20	–
O=C(Nc1ccccc1)N[C@H]1CC[C@H](Oc2ccc(F)cc2)CC1	1.65	20	–
O=C(Nc1cccc(C(F)(F)F)c1)N[C@H]1CCC[C@H](Oc2ccc(C(F)(F)F)cc2)C1 (relative stereo)	4.52	3.8	2.7
COc1ccc(NC(=O)N[C@H]2CC[C@H](Oc3ccc(F)cc3)CC2)cc1	0.83	> 20	–
O=C(Nc1cccc(C(F)(F)F)c1)NC1CCCCC1	1.87	13.2	–
O=C(Nc1ccc(Cl)cc1)N[C@H]1CC[C@H](Oc2ccc(F)cc2)CC1	1.65	> 20	–
O=C(Nc1ccccc1[N+](=O)[O-])N[C@H]1CC[C@H](Oc2ccc(F)cc2)CC1	2.23	3.5	–

Reference: ChEMBL document CHEMBL3098030, “Explorations of substituted urea functionality for the discovery of new activators of the heme-regulated inhibitor kinase” (J Med Chem, 2013)
